# This is a sample that favours compounds with a hit; in the whole collection about 1.8% have one here.
# LMPTP block = LMPTP (human) inhibition; inhibition, % at 20 µM; 360,000 compounds, 0.22% hits; P24666; AID 651560; recombinant LMPTP-A, OMFP fluorogenic substrate, fluorescence intensity;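 active = compounds that cut the enzyme signal by at least half of the control window in the single-dose screen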;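 also: plate controls were DMSO wells with enzyme plus substrate for no effect and substrate without enzyme for full effect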
#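 Assay system: LMPTP-A, protein tyrosine phosphatase of low molecular weight / Medium: pH 6.0 Bis-Tris buffer with DTT and Triton X-100 / Schedule: 50 min enzyme reaction at room temperature, protected from light / Measured by: endpoint fluorescence intensity from OMFP dephosphorylation / Read-out basis: % inhibition relative to no-enzyme and uninhibited control wells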
# Scp-1 inhibitor = Scp-1 (human) phosphatase inhibition | Q9GZU7 | Recombinant Scp1, phosphopeptide, malachite green phosphate absorbance | inhibition, % at 20 µM | 340,000 compounds, 0.88% hits | AID 493091;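 active = inhibition above about 50% at 20 µM, limit read from the data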;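 also: plate controls were DMSO wells with enzyme for no effect and wells lacking enzyme for full effect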
#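 Test system – truncated SCP-1 phosphatase (76-261aa) · Reagent – Phosphorylated 17-residue peptide substrate · Incubation – 45 min room-temperature reaction, 5 min colour, 30 min stabiliser · Detection – colorimetric phosphate reagent with accelerator and stabiliser, absorbance at 630 nm · Measure – % inhibition at 20 µM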
# DNMT1 inh = blocks human DNA methyltransferase DNMT1; P26358; DNMT1 molecular beacon, Hinp1I cleavage, fluorescence; inhibition (reported as % activation of signal), % at 10 µM; 360,000 compounds, 0.83% hits; AID 588458; in the data active = inhibition above about 50%
# STEP block = blocks human striatal-enriched tyrosine phosphatase; P54829; recombinant STEP, OMFP fluorogenic substrate, fluorescence; inhibition, % at 20 µM; 360,000 compounds, 0.25% hits;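 active = inhibition at 20 µM, scaled per plate between control wells, above about 37%, limit read from the data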;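 also: 0% = DMSO with enzyme and substrate and 100% = substrate only without enzyme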
# Target sequence (P54829 whole entry, looked up): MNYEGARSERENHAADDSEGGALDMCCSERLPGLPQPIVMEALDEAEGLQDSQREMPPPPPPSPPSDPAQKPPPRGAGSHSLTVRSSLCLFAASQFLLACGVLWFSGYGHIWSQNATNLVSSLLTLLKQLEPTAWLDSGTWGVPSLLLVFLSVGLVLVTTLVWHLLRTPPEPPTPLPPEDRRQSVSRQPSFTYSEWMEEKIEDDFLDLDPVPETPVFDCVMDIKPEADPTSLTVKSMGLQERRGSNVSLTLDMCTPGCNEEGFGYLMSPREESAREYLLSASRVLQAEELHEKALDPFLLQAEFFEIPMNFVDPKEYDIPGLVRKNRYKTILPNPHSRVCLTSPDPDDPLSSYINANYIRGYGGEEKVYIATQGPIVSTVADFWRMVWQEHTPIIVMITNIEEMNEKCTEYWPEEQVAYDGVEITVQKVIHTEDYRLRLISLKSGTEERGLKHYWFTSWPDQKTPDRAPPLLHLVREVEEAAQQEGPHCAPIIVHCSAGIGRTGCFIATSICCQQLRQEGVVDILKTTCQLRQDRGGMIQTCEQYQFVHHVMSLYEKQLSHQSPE
#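 medium = Bis-Tris buffer pH 6.0, 2.5 mM DTT, 0.005% Tween 20 | test system = STEP (striatal-enriched tyrosine phosphatase) enzyme, cell-free | measure = normalized % inhibition | compound dosing = 20 µM, 1% DMSO | also added = 25 µM OMFP | schedule = reaction 20 min, ambient temperature | measured by = fluorescence read at 480 nm ex / 540 nm em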
# SUMO1 PPI mod = alters human SUMO1 binding to SIM partners | P63165 | 360,000 compounds, 0.33% hits | inhibition, % at 20 µM | SUMO1 binding to a labelled peptide, TR-FRET, 1 h; in the data active = inhibition above about 37%
# Active calls of the source: *; / = not tested or not shown.
SMILES,LMPTP block,Scp-1 inhibitor,DNMT1 inh,STEP block,SUMO1 PPI mod
O=C(CCS(=O)(=O)c1ccc(F)cc1)Nc1nc(-c2ccncc2)cs1,0,-5,8,57*,-1
Clc1cccc(Nc2nc(-c3ccncc3)nc3ccccc23)c1,7,-14,-5,4,61*
CCOC(=O)[C@]12CCCC=C1N(Cc1cccc3ccccc13)C(=O)[C@H](CC(=O)N1CCN(C(=O)C3CC3)CC1)C2,0,/,/,/,4
COc1ccc(NC(=O)Cn2ncc(Cl)c(Cl)c2=O)cc1S(=O)(=O)N1CCOCC1,5,99*,15,4,0
O=C(Nc1ccc(F)cc1F)c1noc2c1CCC2,14,79*,88*,22,4
O=c1cc(-c2ccccc2)oc2cc(O)ccc12,0,-10,0,-3,-4
COc1ccc(CNc2nc(-c3ccccc3)nc3ccccc23)cc1OC,63*,-6,-6,-1,3
Clc1ccc2c(c1)-c1ccccc1C1=NCCN12,5,/,51*,-2,2
COC(=O)c1ccc(CNC(=O)c2ccc(S(=O)(=O)N3CCCC(C)C3)cc2)cc1 (configuration not stated),0,-8,50*,3,0
COCC(=O)N1CCC(Oc2ccc(C(=O)N(C)CCCC3CCCC3)cc2)CC1,-1,-5,3,-2,4
CCCCn1c(N)c(N(CCC(C)C)C(=O)c2cc(-c3ccco3)nc3ccccc23)c(=O)[nH]c1=O,9,61*,37,12,1
O=C(COC(=O)c1ccc([N+](=O)[O-])s1)NCc1ccc(F)cc1,0,-10,28,2,49*
COc1ccccc1NC(=O)Cn1cncc1-c1ccc([N+](=O)[O-])cc1,0,0,-11,-1,-22
COc1cc(C)c2c(c1C=O)Oc1c(c(C)c(O)c3c1C(O)OC3=O)OC2=O (configuration not stated),-9,10,-21,2,78*
CC1=C(C#N)C(=O)NC(=O)/C1=C\c1ccc(-c2cc(C)c(C)cc2[N+](=O)[O-])o1,3,78*,13,5,18
O=C(CCCN1C(=O)/C(=C\c2ccccc2)SC1=S)Nc1ccc(O)cc1C(=O)O,1,7,1,3,-21
Cn1c(=O)c2cc(NC(=O)NCc3ccccc3)ccc2n1C/C=C/c1ccccc1,0,/,-5,2,-5
Cc1cc(NC(=O)c2ccccc2)nc2c1c(=O)oc1ccccc12,2,-15,1,2,52*
Cc1c(C)c2ccc(OCC(=O)Nc3ccccn3)cc2oc1=O,0,6,-1,0,55*
C#CCOCCOCCOCCNc1nc(N2CCOCC2)nc(N2CCN(C(=O)CCCCCCCCCCNC(=O)[C@H]([C@@H](C)CC)n3cc(CCCCN=C(N)N)nn3)CC2)n1,2,12,9,1,-40
Cc1cc(N/N=C/c2ccccc2O)nc(-c2ccccc2O)n1,-1,-10,2,-1,42*
O=C(O)c1ccc(N2Cc3ccccc3C2)cc1O,-1,71*,8,4,14
COc1ccc(-c2coc3c(C)c4oc(=O)c(CCC(=O)O)c(C)c4cc23)cc1,11,-12,-1,4,24
COC(=O)C1=C(CS(=O)(=O)c2ccccc2)NC(=O)NC1c1ccc(O)cc1 (configuration not stated),-1,4,1,-2,-1
COc1ccccc1CNC(=O)C1CC2Cn3c(nc4cc(C)c(C)cc43)C2N1C (configuration not stated),1,14,5,-1,6
SMILES,LMPTP block,Scp-1 inhibitor,DNMT1 inh,STEP block,SUMO1 PPI mod
O=C(O)CCCN1C(=O)/C(=C\c2ccco2)SC1=S,2,29,58*,12,29
CC(=O)OCCc1[nH]c2ccccc2c1C,-3,-1,4,3,4
Cc1ccc(C2(C(F)(F)F)NC(=O)N3CCCN=C3S2)cc1 (configuration not stated),-1,-5,0,0,-3
C=CCOc1ccccc1/C=c1\sc2nc(=O)c(C)nn2c1=O,3,8,53*,3,25
Nc1nc(=S)c2ncn([C@@H]3O[C@H](CO)[C@@H](O)[C@H]3O)c2[nH]1,-1,-9,4,2,2
CCN(CC)CCNc1nc(-c2ccccc2)c2c(c1C#N)CC(C)(C)OC2,-3,1,0,-2,-3
O=C(COC(=O)c1ccccc1OC(F)F)Nc1ccc2[nH]c(=O)[nH]c2c1,-1,26,-10,-3,40*
COc1ccc(-n2sc3ccc(F)cc3c2=O)cc1,-1,81*,-4,-3,4
O=C(CSc1nnc2ccc(-c3ccco3)nn12)Nc1ccccc1F,53*,4,10,2,6
COCCCNC(=O)C1CC(=O)N(Cc2ccc(OC)cc2)C1 (configuration not stated),-1,-9,-1,3,0
C#CCNC(=O)C[C@@H]1C[C@@]2(C(=O)OC)CCCCC=C2N(CCC2=CCCCC2)C1=O,0,/,/,/,3
O=C(ONc1ccc(N=NC(=O)c2ccccc2O)cc1)c1ccccc1,22,91*,4,-1,-18
Cc1cn(-c2cc(NC(=O)c3ccc(C)c(NC(=O)c4cccc(-c5cn[nH]c(=O)c5)c4)c3)cc(C(F)(F)F)c2)cn1,-1,5,4,2,73*
Cc1ccc(-c2nnc(SCC(=O)NCC3CCCO3)nc2-c2ccc(C)cc2)cc1 (configuration not stated),2,-9,0,0,-34
CN(C)c1ccc(C=c2c3ccccc3n3c2c2ccccc2[n+]3C)cc1,78*,-8,29,37,119*
Cc1cc(C)cc(NC(=O)c2ccc(CNc3c(N4CCCC4)c(=O)c3=O)cc2)c1,0,-4,-4,0,51*
Cn1c(CC(=O)NNC(=O)c2ccc(Cl)nc2)nc2ccccc21,-1,-7,5,5,4
CCN(CC(=O)Nc1ccc(OC)cc1)C(=O)c1ccccc1Sc1ccccc1C#N,-10,-1,-10,0,-71
COc1ccc(NC(=O)Cc2nnc(SCC(=O)c3ccc(F)cc3)n2C)cc1,1,-6,2,4,1
CCOC(=O)[C@]12CCCC=C1N(Cc1ccccc1)C(=O)[C@H](CC(=O)NCc1cccs1)C2,-1,/,/,/,1
O=C(O)C(Cc1ccccc1)N1C(=O)/C(=C/C=C/c2ccco2)SC1=S (configuration not stated),64*,84*,97*,83*,115*
O=c1/c(=C/c2ccccn2)sc2nc3ccccc3n12,4,0,39,-5,-3

# Screens deposited in PubChem BioAssay by Sanford-Burnham Center for Chemical Genomics.
